ABCB6 inh 2: blocks the human ABCB6 transporter. Q9NP58. hit rate 0.19% among 360,000. fluorescence ratio to DMSO, % at 10 µM. K562-ABCB6 porphyrin accumulation, flow cytometry, 1 h; hits give low values;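 active = fluorescence ratio to DMSO below 75%, the collection mean minus 3 SD; inconclusive = too few cells collected in the well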;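 also: signal is porphyrin accumulated inside mitochondria; 100% equals median channel fluorescence of DMSO control wells; lower ratio means ABCB6 inhibition with less porphyrin fluorescence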
CendR NRP1 mod: modulators of CendR peptide binding to human neuropilin-1 | O14786 | FAM-RPARPAR peptide binding to NRP-1, fluorescence polarization | inhibition, % at 25 µM | hit rate 0.85% among 360,000;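 active = inhibition or corrected inhibition above about 18%, plus a signal ratio from 0.5 to 1.5, limit read from the data, passing the limit was not always enough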
ATG4B inh: ATG4B (human) cysteine protease inhibition; Q9Y4P1; ATG4B cleavage of LC3-PLA2, NBD-HPC fluorescence, 1 h; inhibition, % at 8.33 µM; hit rate 0.51% among 340,000; in the data active = inhibition above about 40%
Target sequence (Q9Y4P1 whole entry, looked up): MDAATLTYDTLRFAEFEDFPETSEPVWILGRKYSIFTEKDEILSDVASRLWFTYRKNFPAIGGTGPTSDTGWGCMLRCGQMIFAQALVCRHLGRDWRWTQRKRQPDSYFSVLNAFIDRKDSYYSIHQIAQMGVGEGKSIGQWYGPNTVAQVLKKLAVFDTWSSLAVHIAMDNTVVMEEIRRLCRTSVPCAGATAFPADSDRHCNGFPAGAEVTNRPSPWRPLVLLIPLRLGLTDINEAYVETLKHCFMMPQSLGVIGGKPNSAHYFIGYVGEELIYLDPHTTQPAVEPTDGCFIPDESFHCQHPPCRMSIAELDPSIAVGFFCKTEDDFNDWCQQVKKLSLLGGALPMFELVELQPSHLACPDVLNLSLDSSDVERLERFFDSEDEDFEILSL
Granule exo inh: lytic granule exocytosis inhibition; inhibition, % at 10 µM; TALL-104 LAMP-1 surface exposure, flow cytometry; cells stimulated with thapsigargin and PMA; AID 651702; hit rate 0.66% among 360,000;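 active = inhibition above about 55%, limit read from the data; inconclusive = no clear call, values can overlap the other calls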
Myeloid diff 2: promotes myeloid progenitor differentiation; hit rate 1% among 360,000; ER-HoxA9 myeloid progenitors, lysozyme-GFP differentiation, flow cytometry; calls only at 10 µM;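 active = normalized GFP-positive differentiation at or above the plate's own cutoff, the solvent-only control mean plus 3 SD; inconclusive = no clear call, values can overlap the other calls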;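 also: cells exposed to compound for four days before flow analysis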
Arrestin-AP2 inh: human beta-arrestin and AP2 interaction inhibition. FITC-arrestin peptide / GST-AP2 beads, flow cytometry; AP2 beta2 appendage carries R879A mutation. inhibition, % at 10 µM. hit rate 0.31% among 340,000. AID 504490;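 active = inhibition above a set limit, near 3 SD of compounds lacking own fluorescence, cut at about 54% in these data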;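 also: plate controls were DMSO wells for no effect and 5 µM unlabelled arrestin peptide for full effect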
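System: GST-tagged AP2 beta2-adaptin appendage (R879A) on 4 µm glutathione beads / Reagent: FITC-arrestin peptide, 50 nM / Detection: HyperCyt-sampled flow cytometry, FL1 channel, ex 488/em 535 nm / Timing: 12 min plus 1 h, RT / Buffer or medium: PBS plus Tween 20 (0.05%) and BSA (0.1%)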
Arr AP2 CP1: blocks beta-arrestin peptide binding to human AP2; inhibition, % at 10 µM; shares compounds with Arrestin-AP2 inh; AID 504908; hit rate 2% among 1,300; GST-AP2 beads, FITC arrestin peptide binding, flow cytometry; GST-fused beta2-adaptin appendage, R879A mutant;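 active = inhibition above a set limit, roughly 3 SD of non-fluorescent compound noise, cut at about 38% in these data; inactive = inhibition at or below that limit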;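 also: loss of bead fluorescence from 50 nM FITC arrestin peptide bound to appendage; 0% = negative control wells and 100% = excess unlabelled arrestin peptide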
GST-FITC bead: disrupts GST binding to glutathione beads, arrestin-AP2 artifact; shares compounds with Arrestin-AP2 inh; AID 588338; hit rate 2% among 1,300; GST-fluorescein binding to GSH beads, fluorescence, counter-screen; inhibition, % at 10 µM;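 active = inhibition above 50%, about 3 SD of the inhibition seen with non-fluorescent compounds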;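 also: fluorescein maleimide labelled GST captured on 4 micron glutathione beads; higher means more loss of bead fluorescence from quenching or blocked binding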
* = called active by the depositor; i = inactive; u = inconclusive; x = not tested or not shown. Only some compounds are listed: those with a hit (about 3.3% of all), similar ones and a draw of the others.

SMILES	ABCB6 inh 2	CendR NRP1 mod	ATG4B inh	Granule exo inh	Myeloid diff 2	Arrestin-AP2 inh	Arr AP2 CP1	GST-FITC bead
CCC[C@@H](NS(=O)(=O)c1ccc(C)cc1)C(=O)Oc1ccc2c3c(c(=O)oc2c1)CCC3	99.0	-1.4	-2.9	-4.8	i	56.5*	-4.5	-4.2
CSc1nc(C)cc(OCC(=O)N/N=C/c2ccccc2O)n1	96.0	-13.5	38.1	-1.0	u	-29.2	x	x
Cc1nnc(SCC(=O)Nc2cccc(S(N)(=O)=O)c2)n1-c1ccccc1	104.0	8.5	-5.8	7.4	i	4.2	x	x
CCOc1ccc(C(C(=O)NC2CCCCC2)N(C(=O)c2ccco2)c2ccc(-n3cnnn3)c(C)c2)cc1 (centres undefined)	99.0	-7.7	-10.1	0.6	i	100.5*	-19.5	-3.9
CC(C)(C)C(=O)NCc1ccc(C(=O)CSc2nnc(-c3ccncc3)n2C2CC2)s1	100.0	-1.1	-4.0	-0.5	i	62.4*	-11.5	2.1
Cc1cc(C(=O)Nc2cccc(S(=O)(=O)N3CCCCC3)c2)c2ccccc2n1	94.0	-15.2	-22.2	-0.1	i	-5.6	-8.5	-2.0
Cc1ccc2[nH]c(=O)c(CN(CCCN3CCOCC3)C(=O)NC3CCCCC3)cc2c1	95.0	-12.9	-12.4	-1.7	i	-18.6	-9.2	-6.4
CCOCCCNS(=O)(=O)c1ccc(NC(=O)c2ccc(OC)c([N+](=O)[O-])c2)cc1	99.0	1.8	-3.4	-3.8	i	55.8*	10.1	7.3
Cc1ccc(S(=O)(=O)N(C)C)cc1NC(=O)COC(=O)COc1ccc2c(C)cc(=O)oc2c1	103.0	6.6	-18.7	-7.5	i	5.8	x	x
CC(C)NC(=O)NC(=O)CSc1nnc(C(F)(F)F)n1C	100.0	1.3	2.8	-1.7	i	66.3*	-2.6	-6.7
CC(C)c1ccc(NC(=O)Nc2cnccn2)cc1	95.0	-3.9	-2.6	0.4	i	-6.6	-2.1	-4.5
CN(C)c1cc2c(cc1NC(=O)c1ccccc1Cl)n(C)c(=O)n2C	98.0	-1.3	-4.6	13.4	i	-1.0	3.7	-13.6
O=C(N/N=C1\CC2CC=CC12)c1ccc(Br)cc1 (centres undefined)	97.0	-11.7	-14.8	-1.7	i	15.0	x	x
COc1ccc(Cl)cc1NC(=O)NCCN1CCNC1=O	92.0	0.7	-7.0	0.2	i	60.0*	7.9	-1.5
COc1ccc(N(C(=O)c2ccco2)C(C(=O)NC2CCCCC2)c2cccs2)cc1OC (centres undefined)	101.0	17.9	-12.8	-2.9	i	105.2*	2.1	-10.5
Cc1cccc(C(=O)OCC(=O)c2c(N)n(CC(C)C)c(=O)n(C)c2=O)c1O	101.0	-9.6	-0.4	8.2	i	-9.9	-8.4	-5.2
COc1ccc(NC(=O)CC(C)=O)c(OC)c1	103.0	-0.1	-2.9	17.8	i	-1.0	5.7	-3.2
CCOC(=O)N1CCN(C(=O)c2ccc3c(c2)N=C(CC)c2cc(C)ccc2S3)CC1	81.0	-0.8	-1.4	1.0	i	7.7	x	x
Cc1cc(NC(=O)c2cnn3c(C(F)(F)F)cc(-c4ccc(Br)cc4)nc23)no1	95.0	-0.7	-8.4	0.4	i	5.7	-6.2	-6.5
CCCCCOC(=O)CCN1C(=O)/C(=C2\SC(=S)N(CCC(=O)OCCCCC)C2=O)SC1=S	109.0	6.6	2.8	7.6	i	56.2*	0.6	-2.2
O=c1[nH][nH]c2c1[C@H](c1ccccc1)O[C@H](C1CCCCC1)C2	107.0	-3.6	x	4.5	i	x	x	x
Cc1c(NP(=O)(c2ccc(Br)cc2)c2ccc(Br)cc2)c(=O)n(-c2ccccc2)n1C	84.0	5.5	-7.3	-1.2	i	13.7	x	x
Cc1nc2c(nc1C)C(=O)c1ccccc1C2=O	100.0	-12.8	-0.8	-6.2	x	2.1	x	x
CC(C)(C)NC(=O)C(OC(=O)c1ccco1)c1ccc(Cl)cc1 (centres undefined)	97.0	8.2	-2.4	3.8	i	0.1	x	x
O=c1cc(CO)[nH]cc1OCc1ccccc1	99.0	2.0	3.2	-10.0	i	61.5*	-4.9	-4.6
SMILES	ABCB6 inh 2	CendR NRP1 mod	ATG4B inh	Granule exo inh	Myeloid diff 2	Arrestin-AP2 inh	Arr AP2 CP1	GST-FITC bead
COC(=O)CNC(=O)C12CC3(C)CC(C)(CC(C)(C3)C1)C2	92.0	10.7	-4.4	2.5	i	59.3*	-6.7	-0.8
CC(C)Nc1nc(-c2ccccc2F)c2sc(-c3ccccc3)cc2n1	96.0	0.3	x	-4.1	i	x	x	x
CC(C)C(=O)NC(=S)Nc1c(Cl)ccc2nsnc12	92.0	7.0	0.6	-3.4	i	-14.9	x	x
COc1ccc(CCN(Cc2cc3cccc(C)c3[nH]c2=O)C(=O)NC2CCCCC2)cc1OC	104.0	-2.2	1.0	-2.6	i	8.6	-1.5	-4.8
CN1C(=O)c2cccc3c(Cl)ccc(c23)C1=O	102.0	3.9	-5.1	-1.7	i	-8.1	x	x
CNC(=S)N1CCC(NC(=O)C23CC4CC(CC(C4)C2)C3)CC1	95.0	5.2	-6.1	-3.9	i	56.4*	3.8	-5.6
CC(=O)CC(=O)Nc1ccccc1NC(C)=O	79.0	1.1	-0.5	1.0	i	19.9	-4.1	-5.1
COc1ccc(S(=O)(=O)N2CCOC2CNC(=O)C(=O)NCc2ccccc2Cl)cc1 (centres undefined)	99.0	3.3	-0.5	-11.8	i	-11.1	x	x
Cc1cc(C)cc(NC(=O)Nc2cnccn2)c1	100.0	11.5	-3.3	0.3	i	7.8	-7.2	0.3
CCCNc1c(NC(=O)c2cccs2)c(=O)oc2ccccc12	99.0	-4.6	-1.9	-2.8	i	26.1	x	x
Cc1ccc(NC(=O)Nc2cnccn2)cc1	103.0	13.9	2.3	-3.9	i	44.5	-7.8	9.7
C=CCNc1nc(C(=O)OC(C)C(=O)c2ccc(C)cc2)cs1 (centres undefined)	94.0	6.5	-0.1	-4.4	i	57.4*	-10.4	-4.0
OC[C@@H]1CN(Cc2ccncc2)C[C@H](n2cnc3c(NC4CCCC4)ncnc32)O1	99.0	4.8	x	-3.8	i	x	x	x
O=C(Nc1ccc(Cl)cc1)Nc1cnccn1	105.0	-17.9	0.6	-7.7	i	9.6	16.2	4.8
Cc1ccccc1C(=O)N1CCC(C(=O)NC2CCCCC2)CC1	93.0	1.0	9.5	0.7	i	-7.3	x	x
CC1CC(C)CN(C(=O)COC(=O)c2nccnc2N)C1 (centres undefined)	91.0	6.0	2.6	-1.4	i	62.8*	13.8	1.0
Cc1ccc2cc(CN(CC3CCCO3)C(=O)NC3CCCCC3)c(=O)[nH]c2c1C (centres undefined)	93.0	-11.1	-2.9	1.1	i	12.3	-1.6	-4.5
Cc1cc(=O)[nH]c(-c2cccnc2)n1	103.0	-0.7	-5.7	0.4	i	62.6*	-2.7	-6.0

Screens deposited in PubChem by several laboratories.
